pEC50: −log10 of the molar value.
Key:
[1] = molecular target: T1, Peroxisome proliferator-activated receptor alpha (Homo sapiens) (UniProt Q07869); experiment: Transactivation of human GAL4-fused PPARalpha LBD expressed in human HepG2 cells at 1 uM after 24 hrs by dual renilla-luciferase reporter gene assay relative to fenofibrate; type: cell-based
T1 sequence (whole entry): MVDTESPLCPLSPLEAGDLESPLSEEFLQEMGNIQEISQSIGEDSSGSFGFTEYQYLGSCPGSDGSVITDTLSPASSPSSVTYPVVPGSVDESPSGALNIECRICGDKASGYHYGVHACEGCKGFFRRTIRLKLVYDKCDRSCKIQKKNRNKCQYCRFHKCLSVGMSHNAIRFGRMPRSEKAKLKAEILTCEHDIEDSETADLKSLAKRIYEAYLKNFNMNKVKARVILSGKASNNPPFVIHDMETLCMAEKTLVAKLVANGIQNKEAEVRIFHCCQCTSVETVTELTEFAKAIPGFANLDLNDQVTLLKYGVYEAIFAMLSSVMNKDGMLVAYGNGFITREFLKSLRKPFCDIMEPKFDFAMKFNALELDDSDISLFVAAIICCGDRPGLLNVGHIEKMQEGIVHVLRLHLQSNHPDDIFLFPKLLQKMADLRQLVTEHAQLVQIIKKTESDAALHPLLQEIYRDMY
In short: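 HepG2 cells cotransfected with 4xUAS-tk-luc and pBIND-hPPARα. Cells treated 24 h with compound at 1 μM final; fenofibrate 10 μM served as reference and 0.1% DMSO as vehicle. Read-out by reporter gene luciferase assay.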

[2] = molecular target: T2, Peroxisome proliferator-activated receptor alpha (Homo sapiens, UniProt Q07869); experiment: Transactivation of human GAL4-fused PPARalpha LBD expressed in human HepG2 cells after 24 hrs by renilla luciferase reporter gene assay; type: cell-based
T2 sequence (Q07869 whole entry): T1 sequence (whole entry)

SMILES	activation relative to fenofibrate [1]	pEC50 [2]
O=C(O)c1cc(C2CC2)nc2c1c(C1CCCC1)nn2-c1ccc(Cl)cc1	76.8	
Cc1cc(C(=O)O)c2c(C(C)C)nn(-c3ccc(Cl)c(Cl)c3)c2n1	51	
Cc1cc(C(=O)O)c2c(C(C)C)nn(-c3ccc(Br)cc3)c2n1	85.2	< 5.40
CCc1cc(C(=O)O)c2c(C(C)C)nn(-c3ccc(Br)cc3)c2n1	251	5.91
CCC(C)c1nn(-c2ccc(Cl)cc2)c2nc(C3CC3)cc(C(=O)O)c12 (centres undefined)	224	6.34
CCc1cc(C(=O)O)c2c(C(CC)CC)nn(-c3ccc(F)cc3)c2n1	250	5.82
Cc1cc(C(=O)O)c2c(C(C)C)nn(-c3ccc(F)cc3)c2n1	79.2	5.69
Cc1cc(C(=O)O)c2c(C(C)C)nn(-c3cccc(OCc4ccccc4)c3)c2n1	47.4	
CCC(Cc1cc(C)nc2c1c(C(C)C)nn2-c1ccc(F)cc1)C(=O)O (centres undefined)	1.53	
CC(C)(Sc1ccc(CCN(CCCCC2CCCCC2)C(=O)NC2CCCCC2)cc1)C(=O)O	200	
Cc1cc(C(=O)O)c2c(C)nn(-c3ccccc3)c2n1	13.6	
Cc1cc(C(=O)O)c2c(C3CC3)nn(-c3ccc(Cl)cc3)c2n1	24.6	
Cc1cc(C(=O)O)c2c(C3CCCC3)nn(-c3ccc(Cl)cc3)c2n1	64.8	
CCc1cc(C(=O)O)c2c(C(C)C)nn(-c3cccc(Cl)c3)c2n1	192	< 5.64
O=C(O)c1cc(C2CC2)nc2c1c(C1CCC1)nn2-c1ccc(Cl)cc1	88.3	
CCC(CC)c1nn(-c2ccc(Cl)cc2)c2nc(C)cc(C(=O)O)c12	183	< 5.45

SMILES	activation relative to fenofibrate [1]	pEC50 [2]
CCc1cc(C(=O)O)c2c(C(C)C)nn(-c3ccc(Cl)cc3)c2n1	196	5.86
Cc1cc(C(=O)O)c2c(C(C)C)nn(-c3cccc(Cl)c3)c2n1	96.7	
CC(C)c1nn(-c2ccc(Br)cc2)c2nc(C3CC3)cc(C(=O)O)c12	199	5.70
Cc1cc(C(=O)O)c2c(C(C)C)nn(-c3ccc(C(F)(F)F)cc3)c2n1	26	
CC(C)c1nn(-c2ccc(F)cc2)c2ncc(C(=O)O)c(Cl)c12	6.21	
CCC(C)c1nn(-c2ccc(Cl)cc2)c2nc(C)cc(C(=O)O)c12 (centres undefined)	176	6.17
CC(C)c1nn(-c2ccc(Cl)cc2)c2nc(C3CC3)cc(C(=O)O)c12	114	< 5.56
Cc1cc(C(=O)O)c2c(C(C)C)nn(-c3ccc(I)cc3)c2n1	111	5.62
CCc1cc(C(=O)O)c2c(C(C)C)nn(-c3ccc(I)cc3)c2n1	111	5.75
CCc1cc(C(=O)O)c2c(C(CC)CC)nn(-c3ccc(Cl)cc3)c2n1	213	5.91
CC(C)c1nn(-c2ccc(Cl)cc2)c2nc(-c3ccccc3)cc(C(=O)O)c12	243	5.74
CCC(CC)c1nn(-c2ccc(F)cc2)c2nc(C)cc(C(=O)O)c12	205	5.84
CCc1cc(C(=O)O)c2c(C(C)C)nn(-c3ccc(Cl)cn3)c2n1	16.2	
CC(C)c1nn(-c2cccc(Cl)c2)c2nc(C3CC3)cc(C(=O)O)c12	163	< 5.87
Cc1cc(C(=O)O)c2c(C(C)(C)C)nn(-c3cccc(Cl)c3)c2n1	5.75	
CCc1cc(C(=O)O)c2c(C3CCCC3)nn(-c3ccc(Cl)cc3)c2n1	78.2	

Source: ChEMBL document CHEMBL4385646, “Structural development of 1H-pyrazolo-[3,4-b]pyridine-4-carboxylic acid derivatives as human peroxisome proliferator-activated receptor alpha (PPARα)-selective agonists” (Bioorg Med Chem Lett, 2019)
